Laboratory results: article PMC5012948 (ChemMedChem, 2016)
Several values for one entry are separate records, joined by “and”; a condition that tells them apart may be missing. Equal values may be shown once. Read-outs that look alike come from different tables or passages of the source.

How the values were obtained:
[1] = system: coupling enzymes (phosphatase and purine nucleoside phosphorylase); experiment: Control: inhibition of the coupling enzymes by high FPP and IPP; assay type: biochemical
SaHepPPS = SaHepPPS (Staphylococcus aureus, UniProt Q2FYG6); experiment: biochemical; assay type: biochemical; conditions: for Kd: substrate inhibition at high substrate concentrations
[2] = system: B. subtilis and S. aureus; experiment: Synergy/antagonism assays, average FICI over both organisms; assay type: cell-based; conditions: drugs in combination with 10, both organisms, n = 24
Summary of the method: (§1)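 Checkerboard-style two-drug combinations of the test compound with antibiotics. Conversely, the test compound ran as a 3× gradient, 40 μg/mL to 18 ng/mL, with each antibiotic at half its MIC. New MICs came from Gompertz fits.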

S. aureus = experiment: Synergy/antagonism two-drug combination assay; assay type: cell-based, Staphylococcus aureus
Summary of the method: as §1

B. subtilis = experiment: Synergy/antagonism two-drug combination assay; assay type: cell-based, Bacillus subtilis; conditions: 10 + sulfamethoxazole
Summary of the method: as §1

[3] = system: S. aureus (Newman strain); experiment: S. aureus cell growth inhibition; assay type: cell-based, Staphylococcus aureus
human FPPS = conditions: cited from earlier work

## CC(C)=CCC/C(C)=C/CC/C(C)=C/CO[P@@](=O)(O)OP(=O)(O)O (stereo in doubt) [FPP, farnesyl diphosphate]
[1]
  inhibition of the coupling enzymes: this is not the case
SaHepPPS; Kd (dissociation constant for the inhibitory SES ternary complex)
  Kd: 35 µM and ~35 µM

## CC(C)=CCC/C(C)=C/CC/C(C)=C/CC/C(C)=C/COP(=O)(O)OP(=O)(O)O [GGPP, geranylgeranyl diphosphate]
SaHepPPS; GGPP as substrate
  Km: 652 µM
  Vmax: 2.2 µM/min
SaHepPPS; high concentrations
  substrate-inhibition effect at high concentrations: did not exhibit the substrate-inhibition effect

## C=C(C)CCOP(=O)(O)OP(=O)(O)O [IPP, isopentenyl diphosphate]
[1]
  inhibition of the coupling enzymes: this is not the case
SaHepPPS; read-out: Kd (dissociation constant for the inhibitory SES ternary complex)
  Kd: 300 ± 40 µM

## CCCCCCCCCCCCC[n+]1ccn(CC(P(=O)([O-])O)P(=O)(O)O)c1 (centres unmarked) [compound 10]
[2]
  FICIavg: 1.43 ± 0.37
S. aureus; 10 + ampicillin
  FICI: 1.40
S. aureus; 10 + tetracycline
  FICI: 1.85
B. subtilis
  FICI: 1.73
[3]
  IC50 for S. aureus cell growth inhibition: 7 µg/mL

## O=P(O)(O)C(O)(Cn1ccnc1)P(=O)(O)O [compound 15, zoledronate]
Human FPPS
  activity against human FPPS: potent activity
SaHepPPS
  IC50: ~100 µM
